# Compound activity deposited in PubChem by Broad Institute.
# SR-BI uptake up: activators of SR-BI mediated DiI-HDL uptake, primary screen, ldlA[mSR-BI] CHO cells, DiI fluorescence; 3 h; 100 = double the neutral-control signal; activation, % at 12.5 µM; 320,000 compounds, 0.096% hits;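 active = mean replicate activation of at least 60% and every replicate at or above 60%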;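 note: 0% = median plate neutral-control signal and 100% = twice that signal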
#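 Material – SR-BI-overexpressing, LDLR-lacking CHO cells · Medium – BSA-supplemented, HEPES-buffered Ham's F12, pH 7.4 · Doses – single concentration · Times – compound with DiI-HDL co-incubation, 3 h at 37 °C · Measured by – bottom-read fluorescence, 550/595 nm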
# SR-BI DiI inh: inhibitors of SR-BI mediated HDL lipid uptake, primary screen, ldlA[mSR-BI] cells, fluorescence, single point. Scavenger receptor class B member 1 (Mus musculus), Q61009. ldlA[mSR-BI] CHO cells, DiI-HDL uptake fluorescence, 3 h. inhibition, % at 12.5 µM. 320,000 compounds, 0.96% hits;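 active = mean replicate inhibition of at least 70% and a set share of replicates each scoring 70 or more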;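 note: 0% = median of neutral control wells and 100% = median of positive control wells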
# Target sequence (Q61009 whole entry, looked up): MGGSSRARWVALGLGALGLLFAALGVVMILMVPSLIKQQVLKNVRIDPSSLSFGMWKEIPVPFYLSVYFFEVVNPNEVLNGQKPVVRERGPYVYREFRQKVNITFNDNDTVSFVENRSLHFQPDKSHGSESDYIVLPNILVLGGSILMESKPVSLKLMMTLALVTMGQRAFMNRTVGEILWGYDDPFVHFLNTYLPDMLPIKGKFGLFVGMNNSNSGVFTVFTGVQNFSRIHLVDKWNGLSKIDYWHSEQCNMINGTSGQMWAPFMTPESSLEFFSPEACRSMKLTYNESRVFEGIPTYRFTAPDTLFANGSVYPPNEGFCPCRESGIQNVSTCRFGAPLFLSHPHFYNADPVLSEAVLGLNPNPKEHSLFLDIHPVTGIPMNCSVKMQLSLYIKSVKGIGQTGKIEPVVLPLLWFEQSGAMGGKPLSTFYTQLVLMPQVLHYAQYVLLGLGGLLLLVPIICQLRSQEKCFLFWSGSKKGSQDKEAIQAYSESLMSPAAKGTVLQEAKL
# miR-122 sensor: miR-122 Renilla sensor signal increase in Huh7, primary screen, miR-122 inhibitor project, cell-based, single point, plate reader. 340,000 compounds, 0.3% hits. AID 602342, 2012. activation (reporter increase), % at 12.5 µM. Huh7 miR-122 Renilla luciferase sensor, 48 h; neutral wells = 0, positive control = 100;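 active = mean replicate activation score at least 90 and every replicate individually at or above 90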;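 note: higher luciferase means less miR-122 activity so hits act as miR-122 inhibitors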
# ARNT TACC3 PPI: disruptors of ARNT/TACC3 protein interaction, primary screen, biochemical, AlphaScreen, single concentration; Transforming acidic coiled-coil-containing protein 3 (Homo sapiens), Q9Y6A5; AlphaScreen His-ARNT PAS-B/GST-TACC3 binding, luminescence; TACC3 fragment carries E629A point mutation; inhibition, % at 9.99 µM; 390,000 compounds, 0.66% hits; AID 623870, 2012;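 active = mean inhibition of replicates at least 50% and at least half of replicates each reaching 50%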;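 note: 0% = complete ARNT plus TACC3 wells and 100% = ARNT alone without TACC3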
# CAL PDZ FP-1: CAL PDZ peptide-binding inhibitors, primary screen, biochemical, fluorescence polarization, Cer-tagged CAL PDZ, HTS | Golgi-associated PDZ and coiled-coil motif-containing protein (Homo sapiens), Q9HD26 | purified CAL PDZ, TMR-peptide fluorescence polarization, 1 h | inhibition, % at 20 µM | 330,000 compounds, 0.02% hits | AID 504414, 2011;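 active = highest replicate inhibition of at least 40%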;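 note: plate controls were DMSO neutral control wells for no effect and unlabeled competitor peptide control wells for full effect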
#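 Material: tagged CAL PDZ protein CerCALP, purified; buffer or medium: sodium phosphate/NaCl buffer pH 7.4 with TCEP, IgG, Thesit; also added: fluorescent TMR peptide probe; schedule: 1 h incubation at room temperature before polarization reading; technique: fluorescence polarization from S- and P-plane intensities, G-factor corrected; control set: unlabelled peptide and DMSO controls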
# CAL PDZ FP-2: untagged CAL PDZ binding inhibitors, primary screen, biochemical, fluorescence polarization, HTS; purified CAL PDZ, TMR-peptide fluorescence polarization, 1 h; inhibition, % at 24.9 µM; 300,000 compounds, 0.92% hits; AID 602252, 2012;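 active = mean inhibition of at least 30% with at least half of replicates also reaching 30%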;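 note: 0% = DMSO neutral control and 100% = excess unlabeled competitor peptide PRC23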
# The depositor's hits bear a star; ? = inconclusive; / = not tested or not shown; [ ] = another dose, or the depositor's remark. The list is not random: actives were taken first. Their share in the collection is about 2.1%.
SMILES,SR-BI uptake up,SR-BI DiI inh,miR-122 sensor,ARNT TACC3 PPI,CAL PDZ FP-1,CAL PDZ FP-2
N=c1sccn1CC(=O)Nc1cc(Cl)ccc1Oc1ccccc1,21,-21,-1,7,-3,0
CC(O)CNc1ncnc2nc[nH]c12 (stereo not drawn),3,-3,-2,-22,-1,-5
CO[C@H]1CN(C)C(=O)c2ccc(NC(=O)c3cc(C)on3)cc2OC[C@H](C)N(CC2CC2)C[C@@H]1C,/,/,/,-3,/,/
O=C(c1ccccc1)c1ccccc1NC(=O)C1CCCN1Cc1ccccc1 (stereo not drawn),-33,33,/,3,-1,46*
COc1ccc(NC(=O)N(C)C[C@H]2Oc3ccc(NC(=O)CCN4CCOCC4)cc3CC(=O)N([C@H](C)CO)C[C@@H]2C)cc1,/,/,0[16.7 µM],-14,/,/
CCN1/C(=C\C=C2\C(=O)N(C)C(=S)N2C)Sc2ccccc21,-74,?,/,/,0,-3
CCOc1cc(-c2nc(C)c(C(C)=O)n2O)ccc1OCC(=O)Nc1ccccc1,/,/,1,5,-1,38*
CCOc1cc(/C=N/NC(=O)c2ccc(CN3CCOCC3)cc2)ccc1OC,-48,48,/,/,-2,-3
COc1ccc(S(=O)(=O)N(C)C[C@H]2Oc3ccc(NC(=O)NC(C)C)cc3C(=O)N([C@@H](C)CO)C[C@H]2C)cc1,/,/,34[16.7 µM],/,/,/
CN(C)C(=O)C[C@H]1C=C[C@H](NC(=O)Nc2cccc(F)c2)[C@@H](CO)O1,/,/,/,0,/,/
CCC(=O)N(C)C[C@@H]1Oc2cc(C#CC3CCCCC3)ccc2S(=O)(=O)N([C@@H](C)CO)C[C@@H]1C,/,/,33[16.7 µM],3,/,/
O=C(Nc1cc(Br)ccc1O)c1cnn2c(C(F)F)cc(C3CC3)nc12,-77,77*,/,38,0,-1
CC(=O)Nc1ccc2c(c1)C(=O)N(C)[C@@H]1CC[C@H](CC(=O)NCC3CC3)O[C@H]1CO2,/,/,-1[16.7 µM],-9,/,/
CS(=O)(=O)c1cccc(-c2nnc(NC(=O)c3ccc(S(=O)(=O)N4CCCC4)cc3)o2)c1,-2,2,/,56*,-1,-2
Cc1oc(S(=O)(=O)N2CCCCC2)cc1NC(=O)Nc1ccc(F)cc1,-18,18,/,4,-1,45*
C#CCOCCOCCOCCNc1nc(N2CCN(C(=O)[C@H](CCCCN)n3cc([C@@H](N)CC(C)C)nn3)CC2)nc(N2CCN(C(=O)[C@H](Cc3cc4ccccc4[nH]3)n3cc([C@@H](N)Cc4ccc(O)cc4)nn3)CC2)n1,34,-34,/,46*,0,-2
O=C(c1ccccc1)N1N=C(c2ccccc2)CC1c1ccccc1O (stereo not drawn),16,-16,/,33,/,2
N=C(N)SCc1ccccn1,37,-37,/,35,0,2
CC1=C(C(=O)OCc2ccccc2)C(/C=C/c2ccccc2)NC(=S)N1 (stereo not drawn),-74,74*,-14,-14,0,-6
Cc1ccc(S(=O)(=O)NCCC(=O)NC(C)CCc2ccccc2)cc1 (stereo not drawn),-32,32,-1,-1,0,71*
COc1ccc(S(=O)(=O)N[C@H]2C=C[C@@H](CC(=O)NCCc3ccncc3)O[C@H]2CO)cc1,/,/,/,9,/,/
CCC(=O)Nc1cccc(C2=NN(c3ccccc3)C(c3ccc(OC)cc3)C2)c1 (stereo not drawn),-70,70*,11,-20,0,-2
Cc1c(NC(=O)Nc2ccc(Cl)c(Cl)c2)sc(=S)n1C,-90,90*,8,-27,0,-1
O=C(NCCN1CCCCC1)c1ccc(/C=N/O)nc1,22,-22,/,27,0,1
COc1cccc(S(=O)(=O)N[C@@H]2CC[C@H](CCn3cc(-c4ccccc4OC)nn3)O[C@H]2CO)c1,/,/,/,7,/,/
SMILES,SR-BI uptake up,SR-BI DiI inh,miR-122 sensor,ARNT TACC3 PPI,CAL PDZ FP-1,CAL PDZ FP-2
Cc1ccc2nc(NNC(=O)c3ccc(S(=O)(=O)N4CCc5ccccc5C4)cc3)sc2c1,-119,119*,-4,8,-1,/
COc1ccc(NC(=O)C2CCC2)cc1S(=O)(=O)Nc1cc(C)ccc1Br,5,-5,170*,-2,-1,-1
Cc1ccc(NC(=O)c2cc(NC(=O)c3ccco3)ccc2N2CCOCC2)cc1,-38,38,67,-2,-1,3
CC(=O)N(/N=C1\Sc2ccccc2C1=O)c1ccccc1C,-7,7,3,59*,0,-1
C[C@H](CO)N1C[C@H](C)[C@H](CN(C)C(=O)c2ccncc2)Oc2cc(/C=C/c3ccccc3)ccc2S1(=O)=O,/,/,-2[16.7 µM],7,/,/
COc1ccccc1/C=N/NC(=O)c1ccc2c(c1)OCO2,-34,34,4,-17,/,70*
O=C(Cn1ncc2c([nH]c3ccccc32)c1=O)N1CCOCC1,8,-8,-3,4,-1,39*
Cc1cc(C)n(-c2ccc(C(=O)Nc3ccccc3N3CCOCC3)cc2)n1,-80,80*,-2,0,-6,/
COc1ccc(Cl)cc1NS(=O)(=O)c1cc(Cl)ccc1OC,-5,5,255*,-2,1,-1
CCN(C(=O)COC(=O)CCc1ccc(OC)cc1)c1c(N)n(Cc2ccccc2)c(=O)[nH]c1=O,-2,2,-5,/,-1,44*
Cc1noc(C)c1NC(=O)N[C@@H]1C=C[C@@H](CC(=O)NCc2ccc(Cl)c(Cl)c2)O[C@H]1CO,/,/,/,-8,/,/
Nc1c(C(=O)Nc2ccccc2)sc2nc3c(c(-c4ccco4)c12)CCCC3,-32,32,8,-5,-2,0
CCC(C)(C(=O)NC1CCCCC1)N(C(=O)c1ccccn1)c1ccccc1 (stereo not drawn),7,-7,/,-4,1,/
O=c1oc2c(-c3ccc([N+](=O)[O-])cc3)cc(O)cc2s1,-77,77*,0,-7,-1,-3
C[C@@H]1CN([C@H](C)CO)C(=O)c2cc(NC(=O)NC3CCCCC3)ccc2O[C@@H](C)CCCCO[C@@H]1CN(C)S(=O)(=O)c1cn(C)cn1,/,/,13[16.7 µM],4,/,/
O=C1CC(c2cccc(Cl)c2)Cc2nc(N3CCN(c4ccccc4)CC3)ncc21 (stereo not drawn),/,/,0,-4,-2,4
CC(=O)N(C)C[C@H]1Oc2cc(C#CCC(C)C)ccc2S(=O)(=O)N([C@H](C)CO)C[C@@H]1C,/,/,16[16.7 µM],2,/,/
